From ChEMBL document CHEMBL4359826, “Preparation of bivalent agonists for targeting the mu opioid and cannabinoid receptors” (Eur J Med Chem, 2019)
Activity calls are given as the source filed them.

How the values were obtained:
[1] = target: T1, Cannabinoid receptor (Rattus norvegicus) (UniProt Q9QZN9+P20272); assay: Antagonist activity at CB1R/CB2R in Wistar rat brain membranes at 10 uM in presence of JWH-018 after 60 mins by [35S]-GTPgammaS binding assay relative to control; format: functional, cell membranes
Summary of the method: (§1)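 Rat brain membranes (30 µg protein/tube) incubated 60 min at 30 °C with 0.05 nM [35S]GTPγS and ligand at 10^-10–10^-5 M. Buffer: 50 mM Tris-HCl pH 7.4 with 30 µM GDP, 100 mM NaCl, 3 mM MgCl2, 1 mM EGTA. […] Nonspecific binding taken with 10 µM GTPγS; basal set as 100%. Filtration and scintillation counting; n≥3.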

[2] = target: Delta-type opioid receptor (Rattus norvegicus, UniProt P33533); assay: Displacement of [3H]Ile5,6-deltorphin-2 from DOR in Wistar rat brain membranes after 60 mins by liquid scintillation analysis; format: cell membranes
[3] = Agonist activity at MOR/CB1R/CB2R receptor in Wistar rat brain membranes after 60 mins by [35S]-GTPgammaS binding assay; format: cell membranes
[4] = target: Kappa-type opioid receptor (Cavia porcellus, UniProt P41144); format: cell membranes, Brain, Membranes
[5] = organism: Rattus norvegicus; conditions: Wistar, Brain, Membranes, at 10 µM
[6] = target: Mu-type opioid receptor (Rattus norvegicus, UniProt P33535); assay: Displacement of [3H]DAMGO from MOR in Wistar rat brain membranes after 60 mins by liquid scintillation analysis; format: cell membranes
[7] = target: T2, Cannabinoid receptor (Rattus norvegicus, UniProt Q9QZN9+P20272); assay: Displacement of [3H]JWH-018 from CB1R/CB2R in Wistar rat brain membranes after 60 mins by liquid scintillation analysis; format: cell membranes
[8] = target: T2, Cannabinoid receptor; format: cell membranes, Wistar, Brain, Membranes
[9] = target: T1, Cannabinoid receptor (Rattus norvegicus); assay: Displacement of [3H]JWH-018 from CB1R/CB2R in Wistar rat brain membranes at 10 uM after 60 mins by liquid scintillation analysis; format: cell membranes
Summary of the method: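 Whole rat brain membranes (cerebellum removed; 0.3–0.5 mg/mL protein) in 50 mM Tris-HCl pH 7.4 with 2.5 mM EGTA, 5 mM MgCl2 and 0.5 mg/mL fatty-acid-free BSA, 30 °C. Kinetics used 0.6 nM [3H]JWH-018: association over 0–90 min, dissociation started with 10 µM JWH-018 after 60 min. Saturation over 0.5–35 nM. Competitors at 10^-11–10^-5 M, 60 min. Nonspecific binding with 10 µM JWH-018. Filtration onto PEI-soaked GF/B filters; n≥3.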

[10] = organism: Rattus norvegicus; assay: Antagonist activity at MOR/CB1R/CB2R in Wistar rat brain membranes at 10 uM in presence of N-[6-[[2-[[(4R,4aS,7aR,12bS)-4a-hydroxy-9-methoxy-3-methyl-2,4,5,6,7a,13-hexahydro-1H-4,12-methanobenzofuro[3,2-e]isoquinoline-7-ylidene]amino]oxyacetyl]amino]hexyl]-6-[3-(naphthalene-1-carbonyl)indol-1-yl]hexanamide after 60 mins by [35S]-GTPgammaS binding assay relative to control; format: cell membranes; summary of the method: as §1
[11] = organism: Rattus norvegicus; assay: Antagonist activity at MOR/CB1R/CB2R in Wistar rat brain membranes at 10 uM in presence of (S)-N-((2R,8S)-18-(3-(1-naphthoyl)-1H-indol-1-yl)-8-benzyl-3,6,9,12-tetraoxo-4,7,10,13-tetraazaoctadecan-2-yl)-2-amino-3-(4-hydroxyphenyl)propanamide after 60 mins by liquid scintillation analysis relative to control; format: cell membranes; summary of the method: as §1
[12] = target: Mu-type opioid receptor (Rattus norvegicus) (UniProt P33535); assay: Antagonist activity at MOR in Wistar rat brain membranes at 10 uM in presence of oxycodone after 60 mins by [35S]-GTPgammaS binding assay relative to control; format: functional, cell membranes
Summary of the method: (§2)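 Rat brain membranes (30 µg protein/tube) incubated 60 min at 30 °C with 0.05 nM [35S]GTPγS and ligand at 10^-10–10^-5 M. Buffer: 50 mM Tris-HCl pH 7.4 with 30 µM GDP, 100 mM NaCl, 3 mM MgCl2, 1 mM EGTA. Nonspecific binding taken with 10 µM GTPγS; basal set as 100%. Filtration and scintillation counting; n≥3.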

[13] = target: Mu-type opioid receptor (Rattus norvegicus) (UniProt P33535); assay: Antagonist activity at MOR in Wistar rat brain membranes at 10 uM in presence of Tyr-D-Ala-Gly-Phe-NH2 after 60 mins by [35S]-GTPgammaS binding assay relative to control; format: functional, cell membranes; summary of the method: as §2
[14] = organism: Rattus norvegicus; assay: Agonist activity at MOR/CB1R/CB2R in Wistar rat brain membranes at 10 uM in presence of naloxone,rimonabant and AM630 after 60 mins by [35S]-GTPgammaS binding assay relative to control; format: cell membranes; summary of the method: as §1
[15] = target: Cannabinoid receptor 1 (Rattus norvegicus, UniProt P20272); assay: Agonist activity at CB1R in Wistar rat brain membranes in presence of rimonabant after 60 mins by [35S]-GTPgammaS binding assay; format: functional, cell membranes; summary of the method: as §1
[16] = test system: Rattus norvegicus; assay: Effect on nociception of the contralateral paw in rat model of sodium iodoacetate-induced osteoarthritis paw withdrawal threshold in late phase at 20 ug administered as intrathecal injection measured after 60 to 90 mins by Von Frey test (reference value: 43 +/- 3.4 g); format: organism-based; conditions: in vivo, icv_or_intrathecal
[17] = test system: Rattus norvegicus; assay: Effect on nociception of the contralateral paw in rat model of sodium iodoacetate-induced osteoarthritis paw withdrawal threshold in early phase at 20 ug administered as intrathecal injection measured up to 45 mins by Von Frey test (reference value: 44 +/- 2.4 g); format: organism-based; conditions: in vivo, icv_or_intrathecal, 0.75 h
[18] = test system: Mus musculus; assay: Antinociceptive activity in CD-1 mouse assessed as increase in thermal latency at 10 mg/kg, iv after 15 to 120 mins by hot plate technique; format: functional, organism-based
Summary of the method: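 Male CD-1 mice (25 g) given 10 mg/kg i.v. in 10 mL/kg; vehicle saline with 5% DMSO. Hot plate held at 55.0 °C. Latency to paw lick or jump, cut-off 60 s, read at 15–120 min. Baseline is the mean of three pre-test readings. Data given as %MPE; n=6/group.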

[19] = test system: Rattus norvegicus; assay: Antiallodynic activity in sodium iodoacetate-induced rat model of osteoarthritis assessed as increase in maximum effect in early phase at 20 ug administered as intrathecal injection measured up to 45 mins by Von Frey test; format: functional, organism-based
[20] = target: Cannabinoid receptor 1 (Rattus norvegicus) (UniProt P20272); assay: Agonist activity at CB1R in Wistar rat brain membranes at 10 uM in presence of rimonabant after 60 mins by [35S]-GTPgammaS binding assay relative to control; format: functional, cell membranes; summary of the method: as §1
[21] = organism: Rattus norvegicus; assay: Agonist activity at MOR/CB1R/CB2R in Wistar rat brain membranes after 60 mins by [35S]-GTPgammaS binding assay relative to control; format: cell membranes; summary of the method: as §1
[22] = target: T3, Cannabinoid receptor 2 (Rattus norvegicus) (UniProt Q9QZN9); assay: Agonist activity at CB2R in Wistar rat brain membranes at 10 uM in presence of AM630 after 60 mins by [35S]-GTPgammaS binding assay relative to control; format: functional, cell membranes; summary of the method: as §1
T3 sequence (whole entry): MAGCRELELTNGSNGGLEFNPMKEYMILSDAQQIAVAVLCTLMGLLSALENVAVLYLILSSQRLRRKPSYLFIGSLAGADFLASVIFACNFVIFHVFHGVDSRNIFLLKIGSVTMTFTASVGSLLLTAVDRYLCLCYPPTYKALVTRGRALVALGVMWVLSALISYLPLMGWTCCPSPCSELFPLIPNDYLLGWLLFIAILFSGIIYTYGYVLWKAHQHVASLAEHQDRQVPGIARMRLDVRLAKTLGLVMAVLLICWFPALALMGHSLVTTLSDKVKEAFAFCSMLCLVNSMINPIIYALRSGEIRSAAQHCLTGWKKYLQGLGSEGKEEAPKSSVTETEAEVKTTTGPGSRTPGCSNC

[23] = target: T4, Cannabinoid receptor 2 (Rattus norvegicus, UniProt Q9QZN9); assay: Agonist activity at CB2R in Wistar rat brain membranes in presence of AM630 after 60 mins by [35S]-GTPgammaS binding assay; format: functional, cell membranes; summary of the method: as §1
T4 sequence (Q9QZN9 whole entry): T3 sequence (whole entry)

Mu-type opioid receptor, sequence (P33535 whole entry): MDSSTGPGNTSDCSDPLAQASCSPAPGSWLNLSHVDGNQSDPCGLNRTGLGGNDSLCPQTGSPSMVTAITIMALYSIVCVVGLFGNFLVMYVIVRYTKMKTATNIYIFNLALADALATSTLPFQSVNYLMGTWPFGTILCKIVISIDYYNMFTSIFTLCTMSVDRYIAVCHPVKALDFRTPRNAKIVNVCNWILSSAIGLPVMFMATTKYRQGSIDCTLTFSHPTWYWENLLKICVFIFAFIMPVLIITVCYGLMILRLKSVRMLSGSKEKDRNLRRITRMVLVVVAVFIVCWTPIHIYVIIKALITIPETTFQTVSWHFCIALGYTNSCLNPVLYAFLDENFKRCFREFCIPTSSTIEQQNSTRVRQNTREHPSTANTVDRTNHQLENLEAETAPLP
Delta-type opioid receptor, sequence (P33533 whole entry): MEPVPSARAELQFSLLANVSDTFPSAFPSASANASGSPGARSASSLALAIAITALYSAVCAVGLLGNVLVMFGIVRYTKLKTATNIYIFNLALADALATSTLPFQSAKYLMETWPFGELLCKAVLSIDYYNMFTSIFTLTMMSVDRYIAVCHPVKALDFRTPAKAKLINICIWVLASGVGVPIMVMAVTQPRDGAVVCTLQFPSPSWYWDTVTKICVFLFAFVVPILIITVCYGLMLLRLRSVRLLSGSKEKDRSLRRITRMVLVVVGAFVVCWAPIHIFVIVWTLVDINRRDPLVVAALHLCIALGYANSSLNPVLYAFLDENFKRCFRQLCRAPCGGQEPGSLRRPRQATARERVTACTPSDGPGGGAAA
Kappa-type opioid receptor, sequence (P41144 whole entry): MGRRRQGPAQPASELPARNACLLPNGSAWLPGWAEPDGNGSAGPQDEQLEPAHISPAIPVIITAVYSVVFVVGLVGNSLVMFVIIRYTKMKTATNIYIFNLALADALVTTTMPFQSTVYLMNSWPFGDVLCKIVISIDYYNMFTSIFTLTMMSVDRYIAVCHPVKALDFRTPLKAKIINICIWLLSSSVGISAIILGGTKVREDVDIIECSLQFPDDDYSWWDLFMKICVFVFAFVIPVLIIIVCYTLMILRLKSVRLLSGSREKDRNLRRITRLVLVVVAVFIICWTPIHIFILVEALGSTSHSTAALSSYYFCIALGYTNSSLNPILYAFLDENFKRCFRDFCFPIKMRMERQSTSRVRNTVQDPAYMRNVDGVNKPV
T1 sequence (P20272 whole entry, looked up, one chain of several): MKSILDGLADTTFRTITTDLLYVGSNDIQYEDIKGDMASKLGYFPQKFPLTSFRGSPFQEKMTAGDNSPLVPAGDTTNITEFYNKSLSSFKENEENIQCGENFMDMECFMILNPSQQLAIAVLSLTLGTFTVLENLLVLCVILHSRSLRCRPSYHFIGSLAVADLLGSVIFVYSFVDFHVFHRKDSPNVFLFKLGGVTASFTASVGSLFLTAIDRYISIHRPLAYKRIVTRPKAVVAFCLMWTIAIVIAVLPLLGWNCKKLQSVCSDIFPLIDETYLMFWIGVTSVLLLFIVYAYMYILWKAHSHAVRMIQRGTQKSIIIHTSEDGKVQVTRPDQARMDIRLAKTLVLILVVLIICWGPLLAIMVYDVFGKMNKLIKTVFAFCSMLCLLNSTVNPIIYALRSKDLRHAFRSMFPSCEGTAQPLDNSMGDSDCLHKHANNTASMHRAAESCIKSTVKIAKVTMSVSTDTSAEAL
Mu-type opioid receptor (Rattus norvegicus), sequence (P33535 whole entry): as the sequence (P33535 whole entry) above
Cannabinoid receptor 1, sequence (P20272 whole entry): as the sequence (P20272 whole entry, looked up, one chain of several) above
Cannabinoid receptor 1 (Rattus norvegicus), sequence (P20272 whole entry): as the sequence (P20272 whole entry, looked up, one chain of several) above

Row | Compound | Ki [2] [nM] | EC50 [3] [nM] | Ki [4] [nM] | Emax [5] [%] | Ki [6] [nM] | Ki [7] [nM] | Ki [8] [nM] | also measured
1 | Cc1c(C(=O)NN2CCCCC2)nn(-c2ccc(Cl)cc2Cl)c1-c1ccc(Cl)cc1 | – | – | – | – | – | – | – | Emax [1]: 100%
2 | C[C@@H](NC(=O)[C@@H](N)Cc1ccc(O)cc1)C(=O)NCC(=O)N[C@@H](Cc1ccccc1)C(=O)NCCCCCn1cc(C(=O)c2cccc3ccccc23)c2ccccc21 | 214 | 1800 | 231 | 110 | 50 | 1013 | 823 | –
3 | NC(=O)[C@H](Cc1ccccc1)NC(=O)[C@H](Cc1c[nH]c2ccccc12)NC(=O)[C@@H]1CCCN1C(=O)[C@@H](N)Cc1ccc(O)cc1 | – | – | – | – | – | – | – | Activity [9]: inactive
4 | COc1ccc2c3c1O[C@H]1/C(=N\OCC(=O)O)CC[C@@]4(O)[C@@H](C2)N(C)CC[C@]314 | 110 | 225 | > 10000 | 109 | 24 | – | – | –
5 | NCCCCCn1cc(C(=O)c2cccc3ccccc23)c2ccccc21 | – | – | – | 102 | – | 190 | 269 | –
6 | COc1ccc2c3c1O[C@H]1/C(=N\OCC(=O)NCCCOCCOCCOCCCNC(=O)CCCCCn4cc(C(=O)c5cccc6ccccc56)c5ccccc54)CC[C@@]4(O)[C@@H](C2)N(C)CC[C@]314 | 386 | – | 186 | 99 | 20 | 183 | 78 | Emax [10]: 101%; Emax [11]: 99%; Emax [1]: 110%; Emax [12]: 100%; Emax [13]: 97%
7 | COc1ccc2c3c1O[C@H]1/C(=N\OCC(=O)NCCCOCCOCCOCCCN)CC[C@@]4(O)[C@@H](C2)N(C)CC[C@]314 | 757 | 200 | 503 | 112 | 74 | – | – | –
8 | O=C(O)CCCCCn1cc(C(=O)c2cccc3ccccc23)c2ccccc21 | – | 4220 | – | 81 | – | 247 | 205 | –
9 | CN1CC[C@]23c4c5ccc(O)c4O[C@H]2[C@@H](O)C=C[C@H]3[C@H]1C5 | – | – | – | – | – | – | – | Activity [9]: inactive
10 | C[C@@H](NC(=O)[C@@H](N)Cc1ccc(O)cc1)C(=O)NCC(=O)N[C@@H](Cc1ccccc1)C(=O)NCC(=O)NCCCCCn1cc(C(=O)c2cccc3ccccc23)c2ccccc21 | 134 | 114 | 63 | 160 | – | 251 | 317 | Emax [14]: 100%; EC50 [15]: 378 nM; Activity [16]: 35 g; Activity [17]: 39 g; Activity [18]: Active; Activity [19]: Active; Emax [20]: 125%; Emax [21]: 161%; Emax [22]: 148%; EC50 [23]: 671 nM
11 | C[C@@H](NC(=O)[C@@H](N)Cc1ccc(O)cc1)C(=O)NCC(=O)N[C@@H](Cc1ccccc1)C(=O)NCCC(=O)NCCCCCn1cc(C(=O)c2cccc3ccccc23)c2ccccc21 | 190 | 18 | 151 | 114 | 48 | 919 | 1216 | –
12 | H-PVNFKFL-OH | – | – | – | – | – | > 10000 | – | –
